This note sets out measurements from ChEMBL document CHEMBL2046404, “Design, synthesis, and structure-activity correlations of novel dibenzo[b,d]furan, dibenzo[b,d]thiophene, and N-methylcarbazole clubbed 1,2,3-triazoles as potent inhibitors of Mycobacterium tuberculosis” (J Med Chem, 2012).

Converted amounts (≈) assume the structure as drawn.

The test system of test [1] is Mycobacterium tuberculosis. Kind of test: Antitubercular activity against Mycobacterium tuberculosis H37Rv ATCC 27294 after 28 days by agar dilution method. It counts as functional. As to conditions: H37Rv ATCC 27294, 672 h. In short, it runs like this: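 Twofold serial dilutions incorporated into Middlebrook 7H11 agar with OADC, final 25–0.78 μg/mL. Inoculum from fresh 7H11/OADC slants, 1 mg/mL wet weight in 0.05% Tween 80 saline diluted 10⁻² (~10⁷ cfu/mL); 5 μL spotted per tube.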
Background: Agar dilution tests growth on a series of plates holding different concentrations.

The next test deals with HeLa. Kind of test: Cytotoxicity against human HeLa cells after 48 hrs after MTT assay. It counts as cell-based. In short, it runs like this: (§1)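 Cells grown in DMEM with 10% FBS, 37 °C, 5% CO₂. Seeded in 96-well plates and preincubated 24 h before compound, tested at 1, 10, 100, 1000 μM in triplicate wells, 48 h continuous exposure. MTT (10 μL of 5%) added for 60 min, stain eluted with DMSO, absorbance read at 560 nm. IC50 from dose–response curves versus control; mean ± SD of three experiments.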
For orientation: Tetrazolium assays rely on reduction of a dye to a coloured formazan, in cell work by metabolically active cells.

The subject of another test is A549. Kind of test: Cytotoxicity against human A549 cells after 48 hrs after MTT assay. As to conditions: A549, 48 h. It counts as cell-based. In short, it runs like this:
as §1

In a further test the test system is DU-145. The test is described as follows: Cytotoxicity against human DU145 cells after 48 hrs after MTT assay. It counts as cell-based. The following applies: DU-145, 48 h. In short, it runs like this:
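Cells kept in MEM with nonessential amino acids, 1 mM sodium pyruvate, bovine insulin, 10% FBS. Seeded in 96-well plates and preincubated 24 h, then exposed 48 h to 1, 10, 100, 1000 μM in triplicate wells. MTT (10 μL of 5%) for 60 min, DMSO elution, absorbance read at 560 nm. IC50 versus control absorbance; mean ± SD of three experiments.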

For a further test, the system named is SK-N-SH. The test is described as follows: Cytotoxicity against human SK-N-SH cells after 48 hrs after MTT assay. It counts as cell-based. The method, boiled down: as §1
Test [2] deals with Mycobacterium tuberculosis. The test is described as follows: Ratio of ethambutol MIC to compound MIC against Mycobacterium tuberculosis H37Rv ATCC 27294. The test is classed as functional.
Test [3] has as its system Mycobacterium tuberculosis. The test is described as follows: Ratio of pyrazinamide MIC to compound MIC against Mycobacterium tuberculosis H37Rv ATCC 27294. The test is classed as functional.
Test [4] can be described thus: Selectivity index ratio of IC50 for human A549 cells to MIC for Mycobacterium tuberculosis H37Rv ATCC 27294. It counts as functional.
Test [5] is described as follows: Selectivity index ratio of IC50 for human DU145 cells to MIC for Mycobacterium tuberculosis H37Rv ATCC 27294. The test is classed as functional, DU-145.
Test [6] can be described thus: Selectivity index ratio of IC50 for human HeLa cells to MIC for Mycobacterium tuberculosis H37Rv ATCC 27294. The test is classed as functional.
Test [7] in a line: Selectivity index ratio of IC50 for human SK-N-SH cells to MIC for Mycobacterium tuberculosis H37Rv ATCC 27294. It counts as functional.

Consider `CC(c1ccc2c(c1)c1ccccc1n2C)n1cc(-c2ccccc2)nn1` (stereo unspecified), for which the MIC (in general, the smallest concentration in the dilution series that meets the test's criterion for growth inhibition) in test [1] was found to be 71 µM (≈ 25 µg/mL).

`CCCc1cn(C(C)c2ccc3c(c2)c2ccccc2n3C)nn1` (stereo unspecified) came in with an MIC in test [1] of 78 µM (≈ 24.8 µg/mL).

In turn, `CCCCc1cn(C(C)c2ccc3c(c2)c2ccccc2n3C)nn1` (stereo unspecified) showed an MIC in [1] of 75.3 µM (≈ 25 µg/mL).

Regarding `CCCCCCc1cn(C(C)c2ccc3c(c2)c2ccccc2n3C)nn1` (stereo unspecified), the MIC in test [1] was determined as 70 µM (≈ 25.2 µg/mL).

Turning to `CC(c1ccc2c(c1)c1ccccc1n2C)n1cc(CO)nn1` (stereo unspecified), the minimal inhibitory concentration (MIC) in test [1] was found to be 81.7 µM (≈ 25 µg/mL).

Regarding `CC(c1ccc2c(c1)c1ccccc1n2C)n1cc(COCc2ccccc2)nn1` (stereo unspecified), in test [1], the MIC amounted to 63.1 µM (≈ 25 µg/mL).

As for `CC(c1ccc2c(c1)c1ccccc1n2C)n1cc(-c2ccccc2[N+](=O)[O-])nn1` (stereo unspecified), the lowest concentration to inhibit growth in [1] (MIC) was 31.5 µM (≈ 12.5 µg/mL).

In [1], `CC(c1ccc2c(c1)c1ccccc1n2C)n1cc(-c2ccc(C(C)(C)C)cc2)nn1` (stereo unspecified) registered an MIC of 30.6 µM (≈ 12.5 µg/mL).

Molecule `CC(c1ccc2oc3ccccc3c2c1)n1cc(-c2ccccc2)nn1` (stereo unspecified) had an MIC in test [1] of 18.4 µM (≈ 6.24 µg/mL).

In turn, `CCCc1cn(C(C)c2ccc3oc4ccccc4c3c2)nn1` (stereo unspecified) displayed a minimal inhibitory concentration (MIC) in [1] of 41 µM (≈ 12.5 µg/mL).

Turning to `CCCCc1cn(C(C)c2ccc3oc4ccccc4c3c2)nn1` (stereo unspecified), the MIC in test [1] stood at 39.2 µM (≈ 12.5 µg/mL).

The molecule `CCCCCCc1cn(C(C)c2ccc3oc4ccccc4c3c2)nn1` (stereo unspecified) registered an MIC in test [1] of 18 µM (≈ 6.25 µg/mL).

Consider `CC(c1ccc2oc3ccccc3c2c1)n1cc(CO)nn1` (stereo unspecified), for which the MIC in test [1] amounted to 85.3 µM (≈ 25 µg/mL).

With `CC(c1ccc2oc3ccccc3c2c1)n1cc(COCc2ccccc2)nn1` (stereo unspecified), in test [1], 65.2 µM (≈ 25 µg/mL) was the least that counted as inhibitory (MIC).

In the case of `CC(c1ccc2oc3ccccc3c2c1)n1cc(-c2ccccc2[N+](=O)[O-])nn1` (stereo unspecified), inhibition of growth in test [1] (MIC) required 16.3 µM (≈ 6.27 µg/mL).

Regarding `CC(c1ccc2oc3ccccc3c2c1)n1cc(-c2ccc(C(C)(C)C)cc2)nn1` (stereo unspecified), 15.8 µM (≈ 6.25 µg/mL) was the least that counted as inhibitory in [1] (MIC).

Turning to `CC(c1ccc2sc3ccccc3c2c1)n1cc(-c2ccccc2)nn1` (stereo unspecified), the IC50 (in general, the concentration that inhibits the measured activity by half) amounted to 329 µM in the test on HeLa, 444 µM with A549, 90 µM in the test on DU-145 and 291 µM with SK-N-SH. Also, in test [1], it took 4.4 µM (≈ 1.56 µg/mL) to inhibit growth (MIC).

On to `CCCc1cn(C(C)c2ccc3sc4ccccc4c3c2)nn1` (stereo unspecified), for which the IC50 in the test with HeLa was 87 µM; in the test with A549, 68 µM; with DU-145, 96 µM; in the test on SK-N-SH, 93 µM. In test [1], this molecule gave an MIC of 9.75 µM (≈ 3.13 µg/mL).

Take `CCCCc1cn(C(C)c2ccc3sc4ccccc4c3c2)nn1` (stereo unspecified): the half-inhibitory concentration (IC50) with HeLa was determined as 62 µM; in the test on A549, 80 µM; in the test on DU-145, 107 µM; in the test on SK-N-SH, 101 µM. In addition, the MIC in test [1] turned out to be 4.66 µM (≈ 1.56 µg/mL).

In test [1], `CCCCCCc1cn(C(C)c2ccc3sc4ccccc4c3c2)nn1` (stereo unspecified) returned an MIC of 4.3 µM (≈ 1.56 µg/mL).

With `CC(c1ccc2sc3ccccc3c2c1)n1cc(CO)nn1` (stereo unspecified), the MIC in test [1] was 20.2 µM (≈ 6.25 µg/mL).

Turning to `CC(c1ccc2sc3ccccc3c2c1)n1cc(COCc2ccccc2)nn1` (stereo unspecified), the IC50 amounted to 438 µM in the test with HeLa, 189 µM in the test on A549, 225 µM with DU-145 and 103 µM in the test with SK-N-SH. The molecule further returned an MIC in test [1] of 7.84 µM (≈ 3.13 µg/mL).

For the molecule `CC(c1ccc2sc3ccccc3c2c1)n1cc(-c2ccccc2[N+](=O)[O-])nn1` (stereo unspecified), the IC50 in the test on HeLa is 136 µM; in the test on A549, 190 µM; in the test on DU-145, 126 µM; in the test with SK-N-SH it was 386 µM. The same molecule displayed an MIC in [1] of 3.9 µM (≈ 1.56 µg/mL).

Take `CC(c1ccc2sc3ccccc3c2c1)n1cc(-c2ccc(C(C)(C)C)cc2)nn1` (stereo unspecified): the Ratio in test [2] is reported as 4; in test [3] it was 26; in test [4], 55; in test [5], 55; in test [6], 55; in test [7] it was 55. Further, the IC50 in the test with HeLa stood at 191 µM; in the test on A549 it was 482 µM; in the test on DU-145, 105 µM; with SK-N-SH it was 260 µM. Moreover, 1.89 µM (≈ 0.778 µg/mL) was the least that counted as inhibitory in test [1] (MIC).

Regarding `Cc1ccc(-c2cn(C(C)c3ccc4sc5ccccc5c4c3)nn2)cc1` (stereo unspecified), the IC50 was determined as 164 µM in the test on HeLa, 108 µM with A549, 174 µM in the test with DU-145 and 32 µM with SK-N-SH. In test [1], this molecule registered an MIC of 8.48 µM (≈ 3.13 µg/mL).

For `CC(c1ccc2sc3ccccc3c2c1)n1cc(CCc2ccccc2)nn1` (stereo unspecified), the IC50 in the test with HeLa turned out to be 79 µM; with A549, 78 µM; in the test with DU-145, 100 µM. Further, the minimal inhibitory concentration (MIC) in test [1] worked out at 8.17 µM (≈ 3.13 µg/mL).

On to `CC(c1ccc2sc3ccccc3c2c1)n1cc(-c2ccc([N+](=O)[O-])cc2)nn1` (stereo unspecified), for which the 50% inhibitory concentration (IC50) with HeLa came out at 210 µM; in the test with A549, 852 µM; in the test on DU-145, 138 µM; with SK-N-SH, 30 µM. In [1], this molecule came in with an MIC of 3.9 µM (≈ 1.56 µg/mL).

`CC(c1ccc2sc3ccccc3c2c1)n1cc(-c2ccsc2)nn1` (stereo unspecified) gave an MIC in [1] of 34.6 µM (≈ 12.5 µg/mL).

Molecule `COc1ccc2cc(-c3cn(C(C)c4ccc5sc6ccccc6c5c4)nn3)ccc2c1` (stereo unspecified) had an MIC in test [1] of 28.7 µM (≈ 12.5 µg/mL).

In test [1], `CC(c1ccc2sc3ccccc3c2c1)n1cc(-c2cc3ccccc3c3ccccc23)nn1` (stereo unspecified) came in with an MIC of 54.9 µM (≈ 25 µg/mL).

With `CC(c1ccc2sc3ccccc3c2c1)n1cc(-c2ccc(-c3ccccc3)cc2)nn1` (stereo unspecified), in test [1], inhibition of growth (MIC) required 14.5 µM (≈ 6.26 µg/mL).

As to `CC(c1ccc2sc3ccccc3c2c1)n1cc(-c2ccc(Cl)cc2Cl)nn1` (stereo unspecified), the concentration for half-maximal inhibition (IC50) is 162 µM in the test on HeLa, 400 µM with A549, 150 µM in the test with DU-145 and 477 µM in the test on SK-N-SH. In addition, the MIC in [1] was 3.68 µM (≈ 1.56 µg/mL).

Take `CC(c1ccc2sc3ccccc3c2c1)n1cc(-c2ccc(F)cc2Cl)nn1` (stereo unspecified): the Ratio is given as 4 in test [2]; 26 in [3]; 55 in test [4]; 55 in test [5]; 55 in test [6]; 55 in test [7]. The IC50 in the test with HeLa worked out at 155 µM; in the test with A549 it was 249 µM; with DU-145, 147 µM; in the test on SK-N-SH it was 342 µM. Moreover, in [1], the MIC worked out at 1.91 µM (≈ 0.779 µg/mL).

In the case of `CC(c1ccc2sc3ccccc3c2c1)n1cc(-c2ccc(Br)cc2F)nn1` (stereo unspecified), the IC50 in the test on HeLa came to 457 µM; in the test with A549, 219 µM; with DU-145 it was 222 µM; with SK-N-SH, 76 µM. Further, the MIC in [1] came to 3.45 µM (≈ 1.56 µg/mL).

Consider `CC(c1ccc2sc3ccccc3c2c1)n1cc(-c2cc(F)ccc2F)nn1` (stereo unspecified), for which the IC50 in the test with HeLa came out at 96 µM; with A549 it was 272 µM; in the test on DU-145, 767 µM; with SK-N-SH, 21 µM. Also, the MIC in [1] amounted to 3.98 µM (≈ 1.56 µg/mL).

`CC(c1ccc2sc3ccccc3c2c1)n1cc(-c2cc(F)cc(F)c2Cl)nn1` (stereo unspecified): the IC50 with HeLa amounted to 116 µM; in the test with A549, 507 µM; with DU-145 it was 120 µM; in the test with SK-N-SH, 46 µM. Moreover, in [1], the MIC was found to be 12.5 µM (≈ 5.32 µg/mL).

As for `CC[C@@H](CO)NCCN[C@@H](CC)CO` [ETHAMBUTOL], the MIC in test [1] was determined as 7.6 µM (≈ 1.55 µg/mL).

The molecule `NNC(=O)c1ccncc1` [ISONIAZID] registered an MIC in test [1] of 0.37 µM (≈ 0.0507 µg/mL).

In test [1], `NC(=O)c1cnccn1` [PYRAZINAMIDE] came in with an MIC of 50.1 µM (≈ 6.17 µg/mL).
